ChEMBL document CHEMBL4699581, “Design, synthesis, and biological evaluation of N-arylpiperazine derivatives as interferon inducers” (Bioorg Med Chem Lett, 2020)
One block for each compound: values may come before it. Calls of active or inactive are those of the source. The calls are words filed in the database; no cut-off is given here.

How the values were obtained:
Type in all cases: cell-based
[1] = Cytotoxicity against human THP-1 cells assessed as cell viability at 40 uM relative to control; settings: read-out: Activity
How it was run: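 THP-1 viability was measured in parallel with the ISRE reporter readout after treatment with 40 μM of each compound. Results are given as mean ± standard deviation.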

[2] = system: THP-1; assay: Induction of type-1 IFN signalling in human THP-1 cells assessed as increase in type-1 interferon-induced ISG54-ISRE promoter activity by measuring increase in transcriptional activity of luciferase reporter gene at 40 uM by secreted luciferase reporter gene assay relative to control; settings: filed as activator
How it was run: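 THP-1 monocytes carry an ISRE reporter (ISG54 minimal promoter with five ISRE elements) that drives a secreted luciferase. Each compound was tested at 40 μM. Luminescence was read and expressed as relative units normalized to a DMSO control, as mean ± standard deviation.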

[3] = system: THP-1; assay: Induction of type-1 IFN signalling in human THP-1 cells assessed as increase in IFN-stimulated CXCL10 mRNA expression at 50 uM by qPCR analysis; settings: filed as activator
[4] = system: THP-1; assay: Induction of type-1 IFN signalling in human THP-1 cells assessed as increase in IFNbeta secretion at 20 uM by ELISA; settings: filed as activator
How it was run: (§1)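 IFNβ and IP-10 released extracellularly from treated THP-1 cells were quantified by ELISA.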

[5] = system: THP-1; assay: Induction of type-1 IFN signalling in human THP-1 cells assessed as increase in IFN-stimulated IFNbeta mRNA expression at 50 uM by qPCR analysis; settings: filed as activator
[6] = system: THP-1; assay: Induction of type-1 IFN signalling in human THP-1 cells assessed as increase in IFN-stimulated OAS1 mRNA expression at 50 uM by qPCR analysis; settings: filed as activator
[7] = Induction of type-1 IFN signalling in human THP-1 cells assessed as increase in type-1 IFN-induced ISG54-ISRE promoter activity by measuring increase in transcriptional activity of luciferase reporter gene by secreted luciferase reporter gene assay
How it was run: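 The THP-1 secreted-luciferase ISRE reporter (ISG54 minimal promoter plus five ISREs) was tested across a dose range. Luminescence was read as fold change over control. EC50 was calculated and Emax was interpolated from the dose-response curve.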

[8] = system: THP-1; assay: Induction of type-1 IFN signalling in human THP-1 cells assessed as increase in IFN-stimulated IRF7 mRNA expression at 50 uM by qPCR analysis; settings: filed as activator
[9] = system: THP-1; assay: Induction of type-1 IFN signalling in human THP-1 cells assessed as increase in IP-10 secretion at 20 uM by ELISA; settings: filed as activator; how it was run: as §1
[10] = system: THP-1; assay: Cytotoxicity against human THP-1 cells assessed as cell viability at 2.5 to 40 uM; settings: thp-1, 40 µM, dose 2.5-40 µM
How it was run: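 THP-1 viability was tested across a range of treatment concentrations up to 40 µM, alongside the ISRE reporter dose-response.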

[11] = system: THP-1; assay: Induction of type-1 IFN signalling in human THP-1 cells assessed as increase in IFN-stimulated IFIT3 mRNA expression at 50 uM by qPCR analysis; settings: filed as activator

SMILES: O=C(c1cccc(C(F)(F)F)c1)N1CCN(c2cccc(Cl)c2Cl)CC1
viability at 40 µM [1]: 105% | Activity [2]: 2.8 RU

SMILES: Cc1cc([N+](=O)[O-])ccc1C(=O)N1CCN(c2cccc(Cl)c2Cl)CC1
viability at 40 µM [1]: 84% | Activity [2]: 1.4 RU

SMILES: O=C(Nc1ccc(OC(F)(F)F)cc1)N1CCN(c2cccc(Cl)c2Cl)CC1
viability at 40 µM [1]: 96% | Activity [2]: 4.2 RU

SMILES: COc1cccc(NC(=O)N2CCN(c3cccc(Cl)c3Cl)CC2)c1
viability at 40 µM [1]: 87% | Activity [2]: 2.7 RU

SMILES: O=C(Nc1cccc(C(F)(F)F)c1)N1CCN(c2cccc(Cl)c2Cl)CC1
viability at 40 µM [1]: 76% | Activity [2]: 3.3 RU

SMILES: O=C(c1cnccn1)N1CCN(c2cccc(Cl)c2Cl)CC1
viability at 40 µM [1]: 89% | Activity [2]: 2.5 RU

SMILES: COc1cc(OC)cc(C(=O)N2CCN(c3cccc(Cl)c3Cl)CC2)c1
viability at 40 µM [1]: 83% | Activity [2]: 1.9 RU

SMILES: O=C(Nc1ccc(C(F)(F)F)cc1)N1CCN(c2cccc(Cl)c2Cl)CC1
viability at 40 µM [1]: 61% | Activity [2]: 3.9 RU

SMILES: O=C(Cc1cc(F)c(F)cc1F)N1CCN(c2cccc(Cl)c2Cl)CC1
viability at 40 µM [1]: 101% | Activity [2]: 2.8 RU

SMILES: S=C(Nc1cccc(Br)c1)N1CCN(c2cccc(Cl)c2Cl)CC1
viability at 40 µM [1]: 85% | Activity [2]: 1.5 RU

SMILES: S=C(Nc1ccc(Br)cc1)N1CCN(c2cccc(Cl)c2Cl)CC1
viability at 40 µM [1]: 46% | Activity [2]: 0.4 RU

SMILES: CC(C)NC(=S)N1CCN(c2cccc(Cl)c2Cl)CC1
viability at 40 µM [1]: 84% | Activity [2]: 1.2 RU

SMILES: S=C(Nc1ccc(Cl)cc1)N1CCN(c2cccc(Cl)c2Cl)CC1
viability at 40 µM [1]: 99% | Activity [2]: 1.2 RU

SMILES: O=C(c1ccc(C(F)(F)F)cc1)N1CCN(c2cccc(Cl)c2Cl)CC1
viability at 40 µM [1]: 90% | Activity [2]: 1.8 RU

SMILES: O=C(CCc1ccccc1C(F)(F)F)N1CCN(c2cccc(Cl)c2Cl)CC1
viability at 40 µM [1]: 96% | Activity [2]: 2.5 RU

SMILES: O=C(Nc1cccc(OC(F)(F)F)c1)N1CCN(c2cccc(Cl)c2Cl)CC1
viability at 40 µM [1]: 70% | Activity [2]: 3 RU

SMILES: O=C(Nc1ccc([N+](=O)[O-])cc1)N1CCN(c2cccc(Cl)c2Cl)CC1
viability at 40 µM [1]: 90% | Activity [2]: 1 RU

SMILES: COc1ccc(NC(=O)N2CCN(c3cccc(Cl)c3Cl)CC2)cc1
viability at 40 µM [1]: 98% | Activity [2]: 3.3 RU

SMILES: Fc1ccc(NC(=S)N2CCN(c3cccc(Cl)c3Cl)CC2)cc1
viability at 40 µM [1]: 81% | Activity [2]: 1.3 RU

SMILES: O=[N+]([O-])c1ccc(NC(=S)N2CCN(c3cccc(Cl)c3Cl)CC2)cc1
viability at 40 µM [1]: 97% | Activity [2]: 1.1 RU

EC50 [7]: 13.1 µM
SMILES: COc1cc(CC(=O)N2CCN(c3cccc(Cl)c3Cl)CC2)cc(OC)c1OC
Activity [3]: Active | Activity [4]: Active | viability at 40 µM [1]: 98% | Activity [5]: Active | Activity [6]: Active | Activity [8]: Active | Activity [9]: Active | Activity [2]: 5.2 RU | Activity [10]: Non-Toxic | Activity [11]: Active

SMILES: O=C(Nc1ccc(F)cc1)N1CCN(c2cccc(Cl)c2Cl)CC1
viability at 40 µM [1]: 95% | Activity [2]: 2.1 RU

SMILES: CCCCCCCCCCCCC(=O)N1CCN(c2cccc(Cl)c2Cl)CC1
viability at 40 µM [1]: 89% | Activity [2]: 1.3 RU

SMILES: COc1ccc(C(=O)N2CCN(c3cccc(Cl)c3Cl)CC2)cc1
viability at 40 µM [1]: 81% | Activity [2]: 3.7 RU

SMILES: O=C(c1ccc(Cl)cc1Cl)N1CCN(c2cccc(Cl)c2Cl)CC1
viability at 40 µM [1]: 86% | Activity [2]: 2.3 RU
